# Compounds with a hit are over-represented: about 1.3% of the library has one in this group of screens.
# SKN-1 block = blocks SKN-1 activity in C. elegans | C. elegans VP596 Pgst-4::GFP/RFP ratio, acrylamide-induced, 24 h | inhibition, % at 21.8 µM | actives 0.49% (n = 360,000) | AID 624304;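 active means interference check ratio from 0.5 to 1.5 plus GFP to RFP signal ratio inhibition reaching or exceeding a fixed threshold, cut at about 30% in these data, passing the limit was not always enough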
# DAGLB inhibitor = blocks human DAGLB lipase activity; Q8NCG7; HEK293T DAGLB membrane lysate, EnzChek fluorogenic substrate; inhibition, % at 5.17 µM; actives 0.059% (n = 340,000); in the data active means inhibition above about 34%;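 further: 0% = enzyme with vehicle and 100% = wells lacking enzyme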
# MT1-MMP act inh = MT1-MMP (human) activation inhibition | HT1080 RFP-PRO-GFP cells, GFP/RFP ratio fluorescence, overnight; percent of plate control window, DMSO zero | GFP/RFP ratio change, % at 20 µM | actives 0.061% (n = 360,000);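 active means GFP/RFP ratio change of at least 30% with cell ATP level not reduced by more than half and red fluorescence within 50% of control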
#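 Material: RFP-PRO-GFP reporter HT1080 cells. Dosing: single-point 20 µM compound, 1% DMSO. Controls: DMSO and RFP-L50D-GFP cell wells. Timing: cells overnight before dosing, compound overnight, 37 °C, 5% CO2. Measure: GFP/RFP fluorescence ratio.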
# hiPSC survival = enhancers of human iPSC single-cell survival; hiPSC single-cell survival, ATPlite luminescence; 100% = ROCK inhibitor wells, 0% = DMSO; survival enhancement, % at 20 µM; actives 0.044% (n = 360,000); AID 602274; in the data active means survival enhancement above about 18%;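 further: cells exposed to compounds for 16 hours before the ATP read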
# FAS TE block = inhibitors of human fatty acid synthase thioesterase domain; P49327; recombinant FAS-TE, OMFH fluorogenic substrate, fluorescence endpoint; inhibition, % at 15 µM; actives 0.67% (n = 360,000);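 active means compounds whose normalised, plate-corrected inhibition of enzyme fluorescence in the single-dose primary screen is 50% or more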;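 further: 0% = DMSO with enzyme and 100% = substrate without enzyme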
# * marks the source's active call; other numbers are inactive results; nt = not tested or not shown.
SMILES,SKN-1 block,DAGLB inhibitor,MT1-MMP act inh,hiPSC survival,FAS TE block
O=C1OCCN1C(=O)[C@H]1[C@H](c2ccccc2)C(c2ccccc2)=NN1c1ccccc1,-6.9,-1.0,0.3,-2.8,25.5
CC(=O)Nc1cccc(-c2ccnc3c2CC(C(=O)NCc2ccc(N4CCN(C)CC4)cc2)O3)c1 (centres undefined),17.7,nt,-0.5,-0.2,-1.6
CCCNC(=O)C1(C)CCCN(Cc2ccc(C(=O)OCC)o2)C1 (centres undefined),10.2,nt,0.0,6.9,-2.5
O=C(c1ccncc1)N(c1ccc2oc3c(c2c1)CCCC3)S(=O)(=O)c1cccc([N+](=O)[O-])c1,-9.9,-2.0,3.3,1.3,49.1
CSc1ccc(NC(=O)NCCCN2CCN(c3ccccc3F)CC2)cc1,33.4*,0.9,8.3,-2.5,4.5
Cc1nc2ccc([N+](=O)[O-])cc2c(=O)n1Cc1cccc(Br)c1,5.0,-2.7,3.8,-0.6,45.8
COC(=O)C1(C)COP(=O)(Nc2ccc(OC)cc2)OC1 (centres undefined),6.1,nt,6.6,-0.2,-2.8
O[C@@H]1CN(CC2CCCCC2)[C@@H](c2ccccc2)C[C@H]1n1cc(C2CC2)nn1,21.8,-3.4,-5.4,-3.3,7.0
O=C(Cc1cccc(NC(=O)C2CCCN(C(=O)CCc3ccccc3)C2)c1)Nc1ccc(C(=O)N2CCOCC2)cc1 (centres undefined),14.9,-0.2,-2.1,-2.3,-7.5
CN(C(=O)Nc1ccc(F)cc1)[C@H]1C[C@H]2c3[nH]c4ccccc4c3CCN2C(=O)[C@H]1CO,5.7,2.6,3.6,1.9,-4.0
CC(=O)c1cccc(NC(=O)C2(C)Cc3c(-c4cccc(C(F)(F)F)c4)ccnc3O2)c1 (centres undefined),3.4,nt,-0.8,-2.3,19.7
O=c1[nH]nc(Cc2ccc([N+](=O)[O-])cc2)c2ccccc12,31.9*,-1.0,2.8,-1.0,4.0
O=S(=O)(c1cccc(-c2csc(-c3cccnc3)n2)c1)N1CCCCC1,5.1,-2.7,-3.4,-1.1,21.9
Cc1ccc(C(=O)NCCSC(C)(C)C)cc1,8.7,-1.4,-1.2,-1.5,-3.8
C[C@@H]1C(c2cccc(Cl)c2)=NN(c2ccc(Br)cc2)[C@H]1C(=O)N1CCOC1=O,8.9,-0.5,-0.2,-2.6,56.3*
COCCNC(=O)C(c1ccc(C)o1)N(Cc1ccc(OC)cc1)C(=O)Cn1nnc2ccccc21 (centres undefined),35.2*,2.3,-2.4,-1.7,-4.8
CCCn1nc([N+](=O)[O-])c(C(C#N)c2nc3ccccc3s2)c(Cl)c1=O (centres undefined),17.8,67.5*,21.2,-0.2,25.6
CCOc1ccc(NC(=O)C2CCCN(S(=O)(=O)c3c(C)nn(C)c3C)C2)cc1 (centres undefined),34.0*,-4.7,4.2,0.3,-1.3
CCOC(=O)C1Nc2ccccc2C2C(O)C(O)CC12 (centres undefined),12.2,-9.2,46.3*,3.7,-14.6
CCOC(=O)N1CCN(C(=O)c2cnn3c(C(F)F)cc(-c4ccc(C)cc4)nc23)CC1,-1.4,-6.2,1.2,-2.9,7.2
N#C/C(=C\c1ccc(Cl)cc1Cl)c1n[nH]c(Cn2cncn2)n1,44.1*,2.3,-5.7,1.8,-3.7
COc1cccc(-c2cc(NC(C)=O)c3ncc(-c4ccc(OC)c(OC)c4)n3c2)c1,10.5,nt,-10.3,2.7,6.4
COc1ccc(C(=O)/C=C/c2ccc(OC)c(CN3CCOCC3)c2)cc1,61.1*,-1.0,-1.8,-0.1,-11.5
CC1CCc2c(C(=O)Nc3nccs3)csc2C1 (centres undefined),37.2*,0.6,-7.6,-0.3,1.0
CC(C)(C)NC(=O)C[C@H]1C[C@H](C(=O)N2CCOCC2)[C@@]2(CCC3CCCC3)c3[nH]c4ccc(Cl)cc4c3CCN2C1=O,17.4,1.9,-24.7,-2.7,89.3*
SMILES,SKN-1 block,DAGLB inhibitor,MT1-MMP act inh,hiPSC survival,FAS TE block
O=C(Nc1cccnc1)c1cc(-c2ccc3c(c2)OCO3)on1,38.9*,3.4,5.4,-2.2,-9.7
Nn1c(=S)[nH]c2sc3c(c2c1=O)CCCC3,35.6*,2.5,1.6,-0.6,-2.9
Fc1ccc(-c2cnn3c(-c4ccncc4)ccnc23)cc1,41.5*,4.1,0.7,-2.0,0.6
c1ccc(CN2CCN(c3nc(NCc4ccco4)c4ccccc4n3)CC2)cc1,4.3,-0.7,4.8,29.8*,16.0
O=C(Cc1ccc(Br)cc1)Nc1ccc2[nH]ncc2c1,13.4,-0.4,-3.6,24.9*,-2.8
COc1cccc(C(c2sc3ncnn3c2O)N2CCc3ccccc3C2)c1 (centres undefined),-5.7,-4.1,1.1,-0.9,-61.9
O=C(Nc1ccccc1F)C1CCN(C(=O)NC2CCCCC2)CC1,1.7,-1.3,0.2,0.5,-9.0
COC(=O)c1nc(-c2ccccc2)oc1N(C)C,32.0*,-1.8,2.1,-1.3,-10.6
Cc1nc2ccccc2cc1OCc1ccccc1,31.7,-4.5,1.0,-0.7,10.1
C[C@H](CO)N1C[C@H](C)[C@@H](CN(C)C(=O)CN2CCOCC2)Oc2ncc(-c3cncnc3)cc2C1=O,-23.9,-3.7,4.0,1.4,-9.1
O=C(Cc1ccccc1)Nc1ccc2[nH]ncc2c1,-12.9,0.9,-5.3,1.6,-3.1
CC(C)OC(=O)CSc1nc2cc3c(cc2cc1C#N)OCO3,33.8*,-2.5,-1.5,2.3,-5.5
CC(C)C(=O)NC(=S)/C=C1/N(C)c2ccccc2C1(C)C,59.9,2.1,-3.9,-0.3,-3.9
O=C(c1cccs1)N1CCc2c([nH]c3ccccc23)C1c1ccc(Cl)cc1 (centres undefined),50.0*,-4.5,-8.3,3.6,26.3
Clc1ccc(Cn2nnc(-c3ccccc3)n2)cc1,53.6*,-8.8,2.7,1.2,24.7
Cn1nnnc1SCC(=O)N1CCN(c2ccccc2)CC1,-7.3,3.9,-0.2,0.0,-4.1
C=CCNc1nc(N2CCOCC2)nc(N2CCOCC2)n1,16.5,0.0,-5.8,0.6,-5.4
Cc1cc2ccccc2n1CCNC(=O)c1cccs1,46.0*,3.7,47.6,4.3,-0.9
COC(=O)[C@]1(Cc2ccccc2)N[C@H](CN(C)S(=O)(=O)c2ccc(C(F)(F)F)cc2)[C@@H]2C(=O)N(Cc3ccccc3)C(=O)[C@@H]21,13.0,-7.3,-5.4,-1.6,17.9
CC(C)NC(=O)C1(C)CCN1C(=O)c1cccc(F)c1 (centres undefined),5.2,nt,0.3,-1.3,0.3
O=c1oc2ccc3ccccc3c2cc1-c1nnc(-c2ccccc2)o1,52.1*,-3.6,6.0,0.7,8.3
CCOC1=C2CN(S(=O)(=O)c3ccc(C)cc3)[C@H](c3ccccc3)C[C@@H]2N(S(=O)(=O)c2ccc(C)cc2)[C@H](c2cccs2)C1,0.2,nt,1.7,4.8,28.8
CCCNC(=O)C1(C)CCN(Cc2ccc(-n3ccnc3)cc2)C1 (centres undefined),-11.0,nt,1.5,4.5,-6.1
CCC(c1nnnn1CCOC)N1CCN(Cc2ccccc2)CC1 (centres undefined),36.1*,0.9,nt,-0.7,-4.8

# Bioassay records from PubChem.
